Experiment [1] has as its target T1, Bromodomain-containing protein 4 (Homo sapiens, UniProt O60885). The experiment in a line: Binding affinity to human recombinant His6-tagged BRD4 bromodomain 1 (N44 to E168 residues) expressed in Escherichia coli BL21 (DE3) cells assessed as change in melting temperature at 200 uM incubated for 30 mins by SYPRO orange dye based thermal shift assay. Put shortly: (§1)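 Thermal shift assay measuring change in melting temperature of each isolated bromodomain module in the presence of compound versus without.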

Experiment [2] has as its target CREB-binding protein (Homo sapiens) (UniProt Q92793). The experiment in a line: Binding affinity to human recombinant His6-tagged CREBBP (R1081 to G1197 residues) expressed in Escherichia coli BL21 (DE3) cells assessed as change in melting temperature at 200 uM incubated for 30 mins by SYPRO orange dye based thermal shift assay. Summed up: as §1
Experiment [3] deals with Bromodomain-containing protein 3 (Homo sapiens) (UniProt Q15059). The experiment in a line: Binding affinity to human recombinant His6-tagged BRD3 bromodomain 1 (P24 to E144 residues) expressed in Escherichia coli BL21 (DE3) cells assessed as change in melting temperature at 200 uM incubated for 30 mins by SYPRO orange dye based thermal shift assay. Summed up:
as §1

In experiment [4] the target is Bromodomain testis-specific protein (Homo sapiens) (UniProt Q58F21). The experiment in a line: Binding affinity to human recombinant His6-tagged BRDT bromodomain 1 (N21 to E137 residues) expressed in Escherichia coli BL21 (DE3) cells assessed as change in melting temperature at 200 uM incubated for 30 mins by SYPRO orange dye based thermal shift assay. Summed up:
as §1

The next experiment concerns VCaP. Nature of the experiment: Antiproliferative activity against AR-positive human VCaP cells assessed as reduction in cell viability incubated for 144 hrs by cell-titer glo assay. The format is functional, cell-based. Put shortly:
(§2)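 Prostate cancer cells treated across a concentration range; viability read by CellTiter-Glo luminescence; experiments in triplicate; IC50 derived from the dose–response curves.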

Experiment [5] has as its target T2, Bromodomain-containing protein 1 (Homo sapiens) (UniProt O95696).
T2 sequence (whole entry): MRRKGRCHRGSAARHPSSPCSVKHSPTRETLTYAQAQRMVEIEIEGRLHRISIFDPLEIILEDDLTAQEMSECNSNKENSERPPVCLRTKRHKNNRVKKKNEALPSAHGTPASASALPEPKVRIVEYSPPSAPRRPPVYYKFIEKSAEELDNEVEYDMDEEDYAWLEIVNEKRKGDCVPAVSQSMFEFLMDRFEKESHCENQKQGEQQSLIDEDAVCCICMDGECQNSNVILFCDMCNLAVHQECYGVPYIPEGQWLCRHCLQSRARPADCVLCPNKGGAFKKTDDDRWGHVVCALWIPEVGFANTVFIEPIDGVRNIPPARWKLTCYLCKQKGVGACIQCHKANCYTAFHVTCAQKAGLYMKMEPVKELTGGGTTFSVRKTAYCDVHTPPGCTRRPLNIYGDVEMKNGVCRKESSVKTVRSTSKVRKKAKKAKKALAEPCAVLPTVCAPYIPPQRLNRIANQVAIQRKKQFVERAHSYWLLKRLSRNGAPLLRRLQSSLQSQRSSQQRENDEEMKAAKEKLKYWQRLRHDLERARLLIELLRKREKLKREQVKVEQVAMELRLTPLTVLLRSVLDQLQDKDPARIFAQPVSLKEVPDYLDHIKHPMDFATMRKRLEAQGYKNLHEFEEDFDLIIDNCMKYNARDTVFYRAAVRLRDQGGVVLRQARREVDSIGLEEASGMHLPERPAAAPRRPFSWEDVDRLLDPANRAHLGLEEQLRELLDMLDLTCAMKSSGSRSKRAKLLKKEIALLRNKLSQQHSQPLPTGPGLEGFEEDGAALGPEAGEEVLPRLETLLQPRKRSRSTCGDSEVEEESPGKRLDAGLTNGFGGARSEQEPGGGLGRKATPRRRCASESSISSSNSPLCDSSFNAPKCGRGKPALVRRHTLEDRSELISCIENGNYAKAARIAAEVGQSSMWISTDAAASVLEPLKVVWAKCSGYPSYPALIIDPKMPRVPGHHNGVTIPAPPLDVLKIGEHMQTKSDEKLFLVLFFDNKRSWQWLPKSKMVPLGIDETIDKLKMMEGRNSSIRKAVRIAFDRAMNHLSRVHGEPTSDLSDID
Nature of the experiment: Binding affinity to human recombinant His6-tagged BRD1 (E556 to A688 residues) expressed in Escherichia coli BL21 (DE3) cells assessed as change in melting temperature at 200 uM incubated for 30 mins by SYPRO orange dye based thermal shift assay. Put shortly: as §1

Experiment [6] deals with Histone acetyltransferase p300 (Homo sapiens) (UniProt Q09472). The experiment in a line: Binding affinity to human recombinant His6-tagged EP300 (A1040 to G1161 residues) expressed in Escherichia coli BL21 (DE3) cells assessed as change in melting temperature at 200 uM incubated for 30 mins by SYPRO orange dye based thermal shift assay. Summed up: as §1
Chain of Histone acetyltransferase p300 (Homo sapiens) (Q09472 whole entry, the tested form may be a part): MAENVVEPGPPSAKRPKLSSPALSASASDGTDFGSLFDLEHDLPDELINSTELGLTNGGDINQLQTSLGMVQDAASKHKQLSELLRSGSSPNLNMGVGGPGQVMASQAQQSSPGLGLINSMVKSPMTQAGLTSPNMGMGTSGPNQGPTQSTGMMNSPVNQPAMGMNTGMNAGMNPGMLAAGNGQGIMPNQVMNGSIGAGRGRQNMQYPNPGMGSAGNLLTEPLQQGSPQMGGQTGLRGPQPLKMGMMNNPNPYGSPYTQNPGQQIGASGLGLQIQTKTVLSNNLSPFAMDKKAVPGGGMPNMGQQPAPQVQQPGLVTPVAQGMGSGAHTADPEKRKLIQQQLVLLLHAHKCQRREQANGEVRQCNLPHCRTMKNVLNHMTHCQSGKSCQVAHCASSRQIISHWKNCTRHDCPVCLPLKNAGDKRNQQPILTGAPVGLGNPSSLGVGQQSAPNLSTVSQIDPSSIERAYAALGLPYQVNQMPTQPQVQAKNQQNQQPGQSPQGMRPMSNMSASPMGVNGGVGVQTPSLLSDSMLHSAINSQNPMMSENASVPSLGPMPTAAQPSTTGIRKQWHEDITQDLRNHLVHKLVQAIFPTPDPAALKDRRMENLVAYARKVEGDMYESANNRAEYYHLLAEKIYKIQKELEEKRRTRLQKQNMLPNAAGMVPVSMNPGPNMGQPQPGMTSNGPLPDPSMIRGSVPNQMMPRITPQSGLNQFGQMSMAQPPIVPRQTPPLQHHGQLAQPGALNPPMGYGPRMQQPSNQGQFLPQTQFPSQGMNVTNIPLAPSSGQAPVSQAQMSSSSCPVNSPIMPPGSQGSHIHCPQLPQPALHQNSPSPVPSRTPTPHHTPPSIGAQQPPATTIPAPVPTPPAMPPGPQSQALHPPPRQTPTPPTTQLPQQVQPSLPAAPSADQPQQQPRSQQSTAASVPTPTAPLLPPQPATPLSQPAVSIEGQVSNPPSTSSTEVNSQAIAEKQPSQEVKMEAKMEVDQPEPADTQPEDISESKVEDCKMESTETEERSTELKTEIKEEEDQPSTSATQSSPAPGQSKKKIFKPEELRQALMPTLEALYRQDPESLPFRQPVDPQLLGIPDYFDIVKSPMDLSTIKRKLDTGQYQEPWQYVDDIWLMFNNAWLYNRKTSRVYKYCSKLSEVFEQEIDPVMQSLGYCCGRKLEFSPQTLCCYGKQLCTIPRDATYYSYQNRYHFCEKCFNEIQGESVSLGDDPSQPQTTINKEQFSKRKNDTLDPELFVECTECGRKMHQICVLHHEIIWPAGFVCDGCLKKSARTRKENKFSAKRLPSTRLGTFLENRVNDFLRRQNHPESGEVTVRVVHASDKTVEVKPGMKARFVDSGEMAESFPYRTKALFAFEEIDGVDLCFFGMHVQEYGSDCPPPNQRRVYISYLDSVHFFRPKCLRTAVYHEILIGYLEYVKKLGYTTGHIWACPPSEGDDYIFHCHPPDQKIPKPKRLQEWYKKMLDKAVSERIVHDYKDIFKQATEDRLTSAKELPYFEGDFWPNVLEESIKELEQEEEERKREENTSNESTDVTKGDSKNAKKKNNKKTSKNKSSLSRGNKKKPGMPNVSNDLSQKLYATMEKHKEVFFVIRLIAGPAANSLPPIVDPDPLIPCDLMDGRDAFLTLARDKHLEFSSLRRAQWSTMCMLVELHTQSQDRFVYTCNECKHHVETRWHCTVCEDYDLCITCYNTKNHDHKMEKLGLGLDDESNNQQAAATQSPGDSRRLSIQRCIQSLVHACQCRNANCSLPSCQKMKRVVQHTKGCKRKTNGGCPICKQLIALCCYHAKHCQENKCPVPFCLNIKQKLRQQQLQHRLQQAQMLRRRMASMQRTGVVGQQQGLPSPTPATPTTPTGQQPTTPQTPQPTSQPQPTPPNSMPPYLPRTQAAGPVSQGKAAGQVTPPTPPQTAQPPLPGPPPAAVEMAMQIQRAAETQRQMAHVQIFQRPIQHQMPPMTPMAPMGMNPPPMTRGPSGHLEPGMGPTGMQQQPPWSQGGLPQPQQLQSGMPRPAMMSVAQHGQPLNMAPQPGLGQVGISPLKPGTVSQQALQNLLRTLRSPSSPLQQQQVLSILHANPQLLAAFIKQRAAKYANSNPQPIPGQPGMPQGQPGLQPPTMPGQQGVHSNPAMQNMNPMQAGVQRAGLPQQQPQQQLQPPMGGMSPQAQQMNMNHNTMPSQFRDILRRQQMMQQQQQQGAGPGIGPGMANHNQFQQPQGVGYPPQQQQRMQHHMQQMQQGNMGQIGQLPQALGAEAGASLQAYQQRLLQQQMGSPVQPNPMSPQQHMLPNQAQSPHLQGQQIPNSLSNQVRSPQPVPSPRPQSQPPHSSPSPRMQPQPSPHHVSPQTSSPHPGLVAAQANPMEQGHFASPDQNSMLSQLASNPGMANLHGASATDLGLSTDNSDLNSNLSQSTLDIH
A further experiment relates to LNCaP. The experiment in a line: Antiproliferative activity against AR-positive human LNCAP cells assessed as reduction in cell viability incubated for 96 hrs by cell-titer glo assay. The format is functional, cell-based. Summed up:
as §2

Experiment [7] addresses T1, Bromodomain-containing protein 4. Nature of the experiment: Binding affinity to human recombinant His6-tagged BRD4 bromodomain 1 (N44 to E168 residues) expressed in Escherichia coli BL21 (DE3) cells assessed as dissociation constant incubated for 1 hr by isothermal titration calorimetry. For orientation: In ITC the heat of successive injections is recorded.
The target in experiment [8] is Bromodomain-containing protein 2 (Homo sapiens) (UniProt P25440). Nature of the experiment: Binding affinity to human recombinant His6-tagged BRD2 bromodomain 1 (K77 to N194 residues) expressed in Escherichia coli BL21 (DE3) cells assessed as change in melting temperature at 200 uM incubated for 30 mins by SYPRO orange dye based thermal shift assay. Summed up: as §1
Chain of Bromodomain-containing protein 2 (Homo sapiens) (P25440 whole entry, looked up, the tested form may be a part): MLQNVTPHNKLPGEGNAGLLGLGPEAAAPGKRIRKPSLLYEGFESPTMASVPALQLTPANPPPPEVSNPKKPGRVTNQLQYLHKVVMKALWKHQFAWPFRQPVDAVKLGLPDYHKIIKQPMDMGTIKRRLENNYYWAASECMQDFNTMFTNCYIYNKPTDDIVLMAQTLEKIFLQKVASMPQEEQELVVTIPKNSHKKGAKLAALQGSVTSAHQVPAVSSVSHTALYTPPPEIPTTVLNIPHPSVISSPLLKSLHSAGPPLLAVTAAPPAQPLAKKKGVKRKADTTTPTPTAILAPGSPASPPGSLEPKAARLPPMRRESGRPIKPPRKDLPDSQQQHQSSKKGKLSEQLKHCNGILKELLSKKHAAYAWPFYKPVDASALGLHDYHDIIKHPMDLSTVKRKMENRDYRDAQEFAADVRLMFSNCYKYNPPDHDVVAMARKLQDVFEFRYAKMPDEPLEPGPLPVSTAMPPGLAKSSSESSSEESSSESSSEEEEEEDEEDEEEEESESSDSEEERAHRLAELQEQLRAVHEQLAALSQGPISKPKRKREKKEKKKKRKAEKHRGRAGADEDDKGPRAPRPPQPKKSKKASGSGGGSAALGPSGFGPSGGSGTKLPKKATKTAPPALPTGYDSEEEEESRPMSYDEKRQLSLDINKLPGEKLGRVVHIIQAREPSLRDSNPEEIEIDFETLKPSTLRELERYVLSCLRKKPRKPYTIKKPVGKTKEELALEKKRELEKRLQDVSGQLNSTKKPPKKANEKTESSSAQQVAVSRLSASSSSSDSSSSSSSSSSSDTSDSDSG

In experiment [9] the target is T1, Bromodomain-containing protein 4. The experiment in a line: Binding affinity to human recombinant His6-tagged BRD4 bromodomain 1 (N44 to E168 residues) expressed in Escherichia coli BL21 (DE3) cells assessed as change in entropy incubated for 1 hr by isothermal titration calorimetry.
Experiment [10] addresses Histone acetyltransferase KAT2B (Homo sapiens) (UniProt Q92831). Nature of the experiment: Binding affinity to human recombinant His6-tagged PCAF (G715 to D831 residues) expressed in Escherichia coli BL21 (DE3) cells assessed as change in melting temperature at 200 uM incubated for 30 mins by SYPRO orange dye based thermal shift assay. Summed up: as §1
For a further experiment, the system named is LNCaP C4-2B. The experiment in a line: Antiproliferative activity against AR-positive human C4-2B cells assessed as reduction in cell viability incubated for 96 hrs by cell-titer glo assay. In kind it is functional, cell-based. Summed up: as §2
The subject of another experiment is CWR22R. The experiment in a line: Antiproliferative activity against AR-positive human 22Rv1 cells assessed as reduction in cell viability incubated for 96 hrs by cell-titer glo assay. In kind it is functional, cell-based. The conditions noted are these: 22Rv1, 96 h. Put shortly:
as §2

For experiment [11], the target named is T1, Bromodomain-containing protein 4. The experiment in a line: Binding affinity to human recombinant His6-tagged BRD4 bromodomain 1 (N44 to E168 residues) expressed in Escherichia coli BL21 (DE3) cells assessed as change in enthalpy incubated for 1 hr by isothermal titration calorimetry.

Chain of Histone acetyltransferase KAT2B (Homo sapiens) (Q92831 whole entry, looked up, the tested form may be a part): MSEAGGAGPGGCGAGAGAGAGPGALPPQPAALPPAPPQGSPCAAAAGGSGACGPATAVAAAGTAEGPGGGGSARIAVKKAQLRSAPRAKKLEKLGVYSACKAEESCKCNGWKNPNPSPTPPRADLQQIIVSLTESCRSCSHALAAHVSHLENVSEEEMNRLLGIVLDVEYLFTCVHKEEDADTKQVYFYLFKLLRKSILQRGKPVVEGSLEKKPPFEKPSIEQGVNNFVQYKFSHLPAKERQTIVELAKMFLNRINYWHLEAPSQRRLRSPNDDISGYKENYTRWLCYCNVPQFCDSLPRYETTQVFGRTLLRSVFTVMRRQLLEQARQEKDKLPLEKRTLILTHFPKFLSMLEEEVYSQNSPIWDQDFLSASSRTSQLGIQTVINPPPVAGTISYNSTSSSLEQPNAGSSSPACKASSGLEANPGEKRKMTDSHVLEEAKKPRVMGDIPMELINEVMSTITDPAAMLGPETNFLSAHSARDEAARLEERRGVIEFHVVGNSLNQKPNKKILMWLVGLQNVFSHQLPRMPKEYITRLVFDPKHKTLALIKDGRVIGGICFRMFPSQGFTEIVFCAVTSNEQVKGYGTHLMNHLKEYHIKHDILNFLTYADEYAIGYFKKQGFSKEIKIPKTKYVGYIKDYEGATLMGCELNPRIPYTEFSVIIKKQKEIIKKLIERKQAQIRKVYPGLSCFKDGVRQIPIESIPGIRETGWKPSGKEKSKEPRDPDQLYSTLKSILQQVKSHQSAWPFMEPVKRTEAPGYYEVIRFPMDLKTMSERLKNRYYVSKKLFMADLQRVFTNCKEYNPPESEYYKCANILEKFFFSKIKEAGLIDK
Chain of Bromodomain-containing protein 3 (Homo sapiens) (Q15059 2-726 limits assumed): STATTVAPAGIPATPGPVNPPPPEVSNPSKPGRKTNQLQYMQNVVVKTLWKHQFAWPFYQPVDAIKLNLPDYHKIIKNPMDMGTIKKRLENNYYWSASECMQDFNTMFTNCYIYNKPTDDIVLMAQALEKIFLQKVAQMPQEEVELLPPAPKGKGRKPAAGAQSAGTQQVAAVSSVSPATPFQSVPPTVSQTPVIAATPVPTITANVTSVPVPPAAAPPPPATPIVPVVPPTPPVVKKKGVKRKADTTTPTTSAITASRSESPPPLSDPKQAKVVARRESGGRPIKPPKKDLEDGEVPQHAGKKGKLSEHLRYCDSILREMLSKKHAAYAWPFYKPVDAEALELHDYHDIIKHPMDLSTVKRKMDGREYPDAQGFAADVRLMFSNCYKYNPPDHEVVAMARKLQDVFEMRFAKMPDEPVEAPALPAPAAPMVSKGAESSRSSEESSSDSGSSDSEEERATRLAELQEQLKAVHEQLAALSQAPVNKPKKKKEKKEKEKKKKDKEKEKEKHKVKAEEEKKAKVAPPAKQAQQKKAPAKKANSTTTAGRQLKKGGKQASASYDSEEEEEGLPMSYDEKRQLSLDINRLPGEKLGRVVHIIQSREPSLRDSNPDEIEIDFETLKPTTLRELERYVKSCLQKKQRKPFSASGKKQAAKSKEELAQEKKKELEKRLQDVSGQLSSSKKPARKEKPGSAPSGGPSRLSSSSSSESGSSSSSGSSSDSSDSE

For `COc1cc2onc(C)c2cc1NS(=O)(=O)c1cc(Br)ccc1OC`, the shift in melting temperature (ΔTm) in experiment [1] is 9.8 °C; in experiment [2] it was 1.4 °C; in [3], 8.1 °C; in [4], 5.6 °C; in [5], -0.1 °C; in experiment [6], 2 °C. Besides, the thermal shift (ΔTm) stood at 5.3 °C in experiment [8] and 2.7 °C in [10]. In addition, the half-inhibitory concentration (IC50) was found to be 630 nM in the experiment with VCaP, 1060 nM with LNCaP, 2620 nM in the experiment with LNCaP C4-2B and 1500 nM with CWR22R. The Kd in [7] is 82 nM. Moreover, the TdeltaS in experiment [9] was -2.5 kcal/mol. Besides, in experiment [11], the deltaH was -12.2 kcal/mol.

As to `Cc1noc2c(Br)cc(-c3nc4ccc(N5CCOCC5)cc4n3CC3CCCCC3)cc12`, the ΔTm is 9.2 °C in experiment [1]; 0 °C in [2]; 8.9 °C in experiment [3]; 4.2 °C in experiment [4]; 0 °C in experiment [5]; -0.3 °C in experiment [6]. Moreover, the results for the ΔTm in experiment [8] and in [10] were 6 °C and -0.6 °C, respectively. In addition, the half-inhibitory concentration (IC50) in the experiment with VCaP is 500 nM; with LNCaP it was 570 nM; in the experiment with LNCaP C4-2B, 850 nM; in the experiment on CWR22R, 640 nM. Also, the Kd in [7] came to 159 nM. The TdeltaS in [9] is -1.4 kcal/mol. Also, the deltaH in [11] was -10.7 kcal/mol.

As for `Cc1noc2ccc(-c3nc4ccc(N5CCOC[C@@H]5C)cc4n3CC3CCCCC3)cc12`, the ΔTm in experiment [1] turned out to be 9.9 °C; in experiment [2], 0.3 °C; in [3] it was 8.7 °C; in experiment [4], 3.6 °C; in experiment [5], 0.3 °C; in experiment [6], 0.3 °C. Moreover, the ΔTm in experiment [8] is 6.3 °C; in [10], -0.6 °C. Moreover, the 50% inhibitory concentration (IC50) was found to be 290 nM with VCaP, 470 nM in the experiment with LNCaP, 840 nM with LNCaP C4-2B and 700 nM with CWR22R. In addition, the Kd in experiment [7] was found to be 81 nM. Moreover, the TdeltaS in experiment [9] was -2.2 kcal/mol. For the same compound, the deltaH in [11] is -11.9 kcal/mol.

Consider `CNc1cc2onc(C)c2cc1NS(=O)(=O)c1cc(Br)ccc1OC`, for which the shift in melting temperature (ΔTm) in experiment [1] was 9.2 °C; in experiment [2] it was 2.1 °C; in experiment [3] it was 6.5 °C; in experiment [4], 5.1 °C; in experiment [5], -0.4 °C; in experiment [6], 2.3 °C. For the same compound, the ΔTm came out at 5.3 °C in experiment [8] and 2.6 °C in experiment [10]. Moreover, the IC50 in the experiment on VCaP is 3020 nM; with LNCaP, 6160 nM; in the experiment on LNCaP C4-2B, 6430 nM; in the experiment with CWR22R, 6730 nM. Moreover, the Kd in [7] is 164 nM. Further, in [9], the TdeltaS was -6 kcal/mol. Further, the deltaH in experiment [11] was -15.3 kcal/mol.

A word on the ΔTm: it is the shift of the melting midpoint relative to a reference. The term IC50 denotes the concentration needed to halve the response being measured. Usually Kd stands for the equilibrium constant for the complex coming apart.

Source of the values: ChEMBL document CHEMBL4765238, “Structure-Based Discovery and Optimization of Benzo[ d]isoxazole Derivatives as Potent and Selective BET Inhibitors for Potential Treatment of Castration-Resistant Prostate Cancer (CRPC)” (J Med Chem, 2018).
